Most compounds without a hit are left out; they make up all but 1.2% or so of the library.
Fh CTSL1 inh = cathepsin L1 inhibition, PFM18AAP counter-screen; recombinant F. hepatica cathepsin L1, Z-Leu-Arg-MCA fluorescence; inhibition, % at 5.96 µM; hit rate 0.49% among 300,000;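 active means inhibition above the mean of all tested compounds plus 3 SD, set per screening campaign, cut at about 17% in these data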
core dimer inh = blocks dimerization of HCV core protein; TR-FRET GST/Flag-core106 dimerization, 1536-well; inhibition, % at 5 µM; hit rate 0.33% among 300,000; AID 1899;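 active means inhibition above the mean of all tested compounds plus 3 SD, set per screening campaign, cut at about 45% in these data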
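System: GST-tagged and Flag-tagged HCV core protein residues 1-106 / Input: core106 proteins, GST 13.5 nM and Flag 17 nM / Buffer or medium: KF-containing HEPES buffer, pH 7.45, DTT, CHAPS, BSA / Probe or stimulus: Eu-anti-GST and XL665-anti-Flag labelled anti-tag antibodies / Schedule: 4 h, 22.5 °C incubation / Technique: TR-FRET 671 and 617 nm emission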
NPR2 activator = GC-B (human) receptor activation; P20594; HEK293-GC-B cells, CNP EC30, cGMP TR-FRET; 0% at EC30 CNP, 100% saturating CNP; activation, % at 10 µM; hit rate 0.11% among 370,000;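 active means activation at 10 µM reaching about 35% in either raw or pattern-adjusted values, limit read from the data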
ARFGAP1 inh = inhibits rat ARF GTPase activating protein 1; Q62848; Arfgap1-stimulated ARF1 GTP hydrolysis, GDP FP detection; inhibition, % at 16.5 µM; hit rate 0.26% among 360,000; AID 651572;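 active means inhibition above a per-plate limit, mean inhibition of low control wells plus 3 SD, cut at about 25% in these data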
Target sequence (Q62848 1-136 limits assumed): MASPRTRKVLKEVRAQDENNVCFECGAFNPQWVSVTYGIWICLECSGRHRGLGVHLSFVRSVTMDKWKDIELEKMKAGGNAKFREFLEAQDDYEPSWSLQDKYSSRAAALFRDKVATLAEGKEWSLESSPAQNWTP
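System: truncated rat Arfgap1 GAP domain / Benchmarks: high control wells lacking Arfgap1, low control full reaction with DMSO / Times: compound-enzyme preincubation 20 min, reaction 120 min, detection 60 min, 25 °C / Repeats: one replicate per compound / Also added: human ARF1(Δ1-17)-GTP substrate / Measured by: Tracer-displacement fluorescence polarization with EDTA stop, 620/688 nm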
NPR1 activator = GC-A (human) enzyme activation; HEK293 GC-A cells, cGMP TR-FRET, EC30 ANP; 0% at EC30 ANP, 100% saturating ANP; activation, % at 10 µM; hit rate 0.14% among 370,000; in the data active means activation above about 40%
ASAP1 inh = blocks human ASAP1-stimulated Arf1 GTP hydrolysis; Q9ULH1; GDP FP detection; inhibition, % at 16.5 µM; hit rate 0.19% among 360,000; AID 624377; in the data active means inhibition above about 25%
Each line names hits and unclear results; the compound was inactive in the other large screens.

O=C(O)C1CCN(C(=O)c2ccccc2N2C(=O)[C@@H]3Cc4c([nH]c5ccccc45)C(c4cccc(Cl)c4)N3C2=O)CC1 (stereo not given in full)	NPR2 activator 58.4, NPR1 activator 52.9
COc1cc(Nc2cc(C)n(-c3ccc(Cl)c(OC)c3)c(=O)c2)ccc1Cl	none (no result: Fh CTSL1 inh, core dimer inh)
CCOC(CNC(=O)c1ccc2c(c1)ncn2-c1ccc(F)c(F)c1)OCC	none
[N-]=[N+]=CC(=O)CNC(=O)[C@@H](Cc1ccccc1)N1C(=O)c2ccccc2C1=O	Fh CTSL1 inh 43
COc1ccc(-c2nn3c(-c4n[nH]c5c4CCC5)nnc3s2)cc1	none (no result: Fh CTSL1 inh, core dimer inh, ARFGAP1 inh, ASAP1 inh)
COCCN(CCOC)C(=O)c1sc2nc(-c3ccccc3)cn2c1C	none
CCN(CC)c1cc(Cl)c2nonc2c1N	none
Cc1csc(NC(=O)CSc2nnc(-c3cc(C)on3)o2)n1	none
Cc1cc(C)c2nc(NNC(=O)c3ccc(S(=O)(=O)N4CCc5ccccc5C4)cc3)sc2c1	core dimer inh 51.8
CC[C@H](C)/C=C(C)/C=C/C1=CC2=CC(=O)[C@]3(C)OC(=O)[C@@H](C(C)=O)[C@@H]3C2=CO1	core dimer inh 56
O=C(Cn1cnc2ccccc2c1=O)NNC(=O)c1cccc([N+](=O)[O-])c1	none (no result: Fh CTSL1 inh, core dimer inh)
CCOc1ccccc1C(=O)NC(C)c1ccc(-n2ccnc2)cc1 (stereo not given)	none
CCOC(=O)CCSc1nc(-c2ccc3c(c2)OCO3)cc(C(F)(F)F)c1C#N	NPR1 activator 42
CSCC[C@H](NC(=O)[C@H](Cc1ccccc1)n1c(=O)[nH]c2ccccc2c1=O)C(=O)N1CCC[C@H]1C(=O)O	NPR2 activator 83.3
O=C(COC(=O)c1cc([N+](=O)[O-])ccc1NCCO)Nc1cccnc1Cl	NPR2 activator 57.1, NPR1 activator 55.9 (no result: Fh CTSL1 inh, core dimer inh)
CNC(=O)[C@H](C)[C@@H]1C[C@@]1(C)[C@@H](NC(=O)OCc1ccccc1)c1ccccc1	Fh CTSL1 inh 18.4
Cc1ccc2c(c1)C(O)(CC(=O)/C=C/C=C/c1ccccc1)C(=O)N2 (stereo not given)	Fh CTSL1 inh 21.1
O=C(COC(=O)c1ccc([N+](=O)[O-])cc1Cl)Nc1cccnc1Cl	none
Cc1cccc(N2CCN(S(=O)(=O)c3ccc4c(c3)C(C)(C)C(=O)N4C)CC2)c1C	core dimer inh 46.6
Cc1c(-n2c(-c3ccccc3Cl)n[nH]c2=S)c(=O)n(-c2ccccc2)n1C	none
O=C(COc1ccc(F)c(Cl)c1)c1ccc[nH]1	none
Cc1ccc(-c2nc3ccccc3o2)cc1NC(=S)NC(=O)/C=C/c1ccco1	core dimer inh 55.7
O=C(O)CSc1cc(C(=O)c2cc(F)ccc2O)cn2c(=O)c3c(-c4ccccc4)csc3nc12	core dimer inh 51.8
Cc1c(C)n(CC(O)CN2CCCCC2)c2ccccc12 (stereo not given)	none (no result: NPR2 activator, NPR1 activator)
O=C(CSCc1ccc(Cl)cc1Cl)Nc1ccc(O)cc1C(=O)O	none
CCC(C)Nc1nc(-c2c[nH]c3ccccc23)cs1 (stereo not given)	ARFGAP1 inh 32.0
Oc1oc(-c2ccc(Br)cc2)nc1C=Nc1ccc(Br)cn1	none
CCOC(=O)c1sc2nc3c(SCCC(=O)O)cc(C(=O)c4cc(OC)ccc4O)cn3c(=O)c2c1C	none (no result: Fh CTSL1 inh, core dimer inh)
Cc1cccc(S(=O)(=O)c2c(N)n(Cc3ccco3)c3nc4ccccc4nc23)c1	none
Cc1cccn2c(=O)c3cc(C#N)c(=NC(=O)c4ccccc4)n(Cc4ccco4)c3nc12	core dimer inh 46.0
COc1ccc(CNC(=O)c2cccc3c(-c4cccc(C(N)=O)c4)coc23)cc1OC	NPR2 activator 37.7 (no result: Fh CTSL1 inh, core dimer inh)
Cc1ccc2c(c1)N(CC(=O)N1CCCCC1c1cccnc1)C(=O)CO2 (stereo not given)	Fh CTSL1 inh 18
CCCCC(=O)Nc1sc2c(c1C(N)=O)CCC2	none
CCOC(=O)Cc1nn(Cc2ccc(Cl)cc2)c(=O)c2ccccc12	Fh CTSL1 inh 17.9
COc1ccccc1CNC(=O)c1cc(S(=O)(=O)N2CCCC2)cn1C	NPR2 activator 37
COc1ccc(-c2nc3c(c(SCC(=O)Nc4cccc(O)c4)n2)Cc2c(CO)cnc(C)c2O3)cc1	core dimer inh 70.6

Screens deposited in PubChem BioAssay by several laboratories.
